Sampled rows, rich in hits. Any-hit rate of the full collection: about 2.1%.
Runt-SMMHC FRET = blocks binding of human RUNX1 Runt domain to CBFb-SMMHC. 0.74% of 220,000 active. AID 1434. inhibition, % at 20 µM. Q01196+Q13951. Cerulean-Runt/Venus-CBFb-SMMHC FRET ratio 530/480, 1 h;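 active = mean inhibition across duplicate retests at 20 µM reaching about 50%, limit read from the data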;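 note: 0% = DMSO wells and 100% = wells with excess untagged CBFb-SMMHC; inhibitors lower the FRET ratio by blocking Runt binding to CBFb-SMMHC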
Target sequence (Q01196 whole entry, looked up, the tested form may be a part): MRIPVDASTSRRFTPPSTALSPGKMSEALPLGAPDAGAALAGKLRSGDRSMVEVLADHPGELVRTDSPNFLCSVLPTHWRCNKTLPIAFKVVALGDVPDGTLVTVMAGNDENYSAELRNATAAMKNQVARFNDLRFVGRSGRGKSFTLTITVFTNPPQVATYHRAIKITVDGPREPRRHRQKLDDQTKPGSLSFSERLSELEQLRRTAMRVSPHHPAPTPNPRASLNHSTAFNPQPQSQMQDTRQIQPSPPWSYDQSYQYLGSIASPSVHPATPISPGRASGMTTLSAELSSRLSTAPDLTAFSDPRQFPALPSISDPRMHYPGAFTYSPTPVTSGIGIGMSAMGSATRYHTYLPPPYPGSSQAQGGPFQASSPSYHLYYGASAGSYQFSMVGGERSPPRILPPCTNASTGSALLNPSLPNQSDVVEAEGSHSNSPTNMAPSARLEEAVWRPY
Target sequence (Q13951 whole entry, looked up, the tested form may be a part): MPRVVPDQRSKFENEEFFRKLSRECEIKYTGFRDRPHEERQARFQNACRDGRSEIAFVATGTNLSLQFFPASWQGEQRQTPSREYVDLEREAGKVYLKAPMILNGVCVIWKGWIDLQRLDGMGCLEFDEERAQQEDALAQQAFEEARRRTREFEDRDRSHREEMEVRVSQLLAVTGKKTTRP
KLK7 zymogen act = activators of human kallikrein-7 zymogen | P49862 | purified proKLK7, EDANS-DABCYL substrate fluorescence; 100% is mature enzyme control, 0% vehicle | activation, % at 7 µM | 0.9% of 370,000 active | AID 652039;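 active = activation above the mean of all tested compounds plus 3 SD, computed per campaign excluding outliers beyond control limits, cut at about 13% in these data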
RanGTP-Imp inh = disruptors of Ran-importin-beta complex formation – biochemical, FRET, CFP-Ran, YFP-importin-beta, homogeneous, primary screen; 1.1% of 300,000 active; AID 2216; cell-free CFP-Ran/YFP-importin-beta FRET ratio; inhibition, % (no concentration beside the values);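 active = more than half of the replicate wells show a fall in the fluorescence ratio signal beyond about 16%, limit read from the data, passing the limit was not always enough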;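 note: 0% = DMSO wells and 100% = Ran loaded with GDP instead of GTP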
MEX-5 binding = C. elegans MEX-5 TCR-2 RNA binding activity; MEX-5/FITC-TCR2 RNA binding, fluorescence polarization; active compounds read low; 0.38% of 300,000 active; AID 1832; activity score (negative = inhibition of binding), % at 10 µM;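 active = inhibition past about -25% in most replicates, and total fluorescence under double the plate's negative control median, limit read from the data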;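 note: 0% = DMSO and -100% = 5 µM competing unlabeled TCR2 RNA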
Runt-CBFb FRET = Runt domain-CBFb interaction inhibition; inhibition, % at 20 µM; AID 1496; 0.46% of 220,000 active; Cerulean-Runt/Venus-CBFb FRET ratio 530/480, 1 h; Q01196+Q13951;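 active = inhibition over about 50% at 20 µM in the single-dose screen, limit read from the data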;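 note: 0% = DMSO wells and 100% = excess unlabeled CBFb competitor control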
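Assay system: Cerulean-tagged RUNX1 Runt domain (FRET donor) fusion protein / Amount: 100 nM each of Venus-CBFb and Cerulean-Runt domain / Medium: Tris buffer pH 7.5 with salts and BSA / Also added: Venus-CBFb 100 nM / Schedule: 1 h complex formation plus 1 h compound treatment, room temperature / Signal: FRET fluorescence / Read-out: loss of energy transfer signal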
proKLK7 act conf = confirmation of human kallikrein-7 zymogen activators | shares compounds with KLK7 zymogen act | purified proKLK7, EDANS-DABCYL substrate fluorescence; scaled: vehicle 0, mature enzyme 100 | activation, % at 7 µM | 68% of 3,200 active;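 active = activation, as change over the incubation, above the mean of all tested compounds plus 3 SD, cut at about 13% in these data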
EDANS interfere = fluorescence interference counter-screen for KLK7 activators. shares compounds with KLK7 zymogen act. EDANS-DABCYL substrate fluorescence interference, no enzyme, 4 h; solvent 0%, active enzyme control 100%. activation, % at 7 µM. 80% of 3,200 active;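 active = activation above the all-compound mean plus 3 SD, ignoring values outside control-based bounds, cut at about 4.8% in these data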;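 note: value is the 4 h activation minus the activation read at time zero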
Starred values were filed as active, the others as inactive.

What do the screens show for `COc1ccc(-c2cn3nc(C)c(C)nc3n2)cc1OC`?
KLK7 zymogen act: -0.9

How did CCN1CCc2c(sc(NC(=O)c3ccc(S(=O)(=O)N(C)c4ccccc4)cc3)c2C(=O)NC)C1 do in these assays?
RanGTP-Imp inh: 9.5; MEX-5 binding: -10.1

How did CSc1ccc(/C=C/C(=O)c2ccc(O)cc2)cc1 do in these assays?
Runt-SMMHC FRET: -61.8; KLK7 zymogen act: 28.0*; RanGTP-Imp inh: -9.0; MEX-5 binding: 1.2; Runt-CBFb FRET: -15.7; proKLK7 act conf: 2.0; EDANS interfere: 2.0

How did CC[C@]12c3[nH]c4cc(-c5ccco5)ccc4c3CCN1C(=O)[C@@H](CC(=O)NCc1ccco1)C[C@@H]2C(=O)N1CCN(C(=O)C2CC2)CC1 do in these assays?
KLK7 zymogen act: 100.0*; proKLK7 act conf: 66.5*; EDANS interfere: 93.1*

What do the screens show for `CNc1cncc(-c2cccc(OC)c2F)n1`?
KLK7 zymogen act: 36.5*; proKLK7 act conf: 35.0*; EDANS interfere: 52.7*

What do the screens show for `Cc1ccccc1-c1cccc2c3c([nH]c12)[C@@H]1C[C@H]2[C@@H](C(=O)N1CC3)[C@H](C)ON2C`?
KLK7 zymogen act: -24.3

How did CC(C)(C)n1nnnc1C1c2ccccc2C(=O)N1CCc1c[nH]c2ccccc12 (centres undefined) do in these assays?
KLK7 zymogen act: -0.2

Results for N#Cc1c(C(F)(F)F)cc(C2CC2)[nH]c1=O ?
Runt-SMMHC FRET: 2.5; KLK7 zymogen act: 17.6*; RanGTP-Imp inh: -2.4; MEX-5 binding: 2.1; Runt-CBFb FRET: 0.6; proKLK7 act conf: 16.3*; EDANS interfere: 22.9*

How did CN1C(=O)c2ccccc2Cc2c(NCc3ccccc3)ncnc21 do in these assays?
KLK7 zymogen act: 0.5

Results for COc1ccccc1N=C1NC(=O)/C(=C/c2ccc(N(C)C)cc2)S1 ?
KLK7 zymogen act: -0.1; RanGTP-Imp inh: -90.9; MEX-5 binding: 5.0

How did CCCCN(C)CCn1c(=S)[nH]c2ccc(N3CCOCC3)cc2c1=O do in these assays?
Runt-SMMHC FRET: -31.8; KLK7 zymogen act: 67.6*; RanGTP-Imp inh: 0.2; MEX-5 binding: -0.3; Runt-CBFb FRET: -4.5; proKLK7 act conf: -7.6; EDANS interfere: -7.7

Results for CC(C)n1c(=NC(=O)c2ccco2)c(C#N)cc2c(=O)n3ccccc3cc21 ?
Runt-SMMHC FRET: 82.8*; KLK7 zymogen act: 45.2*; RanGTP-Imp inh: 107.2*; MEX-5 binding: -7.1; Runt-CBFb FRET: 5.4; proKLK7 act conf: 21.6*; EDANS interfere: 18.8*

How did O=C(OC12CCCN(C1)/C(=C/c1cccc(Cl)c1)C2)c1ccc(Cl)cc1 (centres undefined) do in these assays?
KLK7 zymogen act: 0.5

Results for Cc1nc([N+](=O)[O-])c(Br)n1Cc1ccccc1 ?
Runt-SMMHC FRET: -4.9; KLK7 zymogen act: -0.4; RanGTP-Imp inh: 5.3; MEX-5 binding: -1.7; Runt-CBFb FRET: 2.0

Results for COc1cc2c(cc1OC)C(C)=NC1(CCCCC1)C2 ?
Runt-SMMHC FRET: 14.9; KLK7 zymogen act: 101.0*; RanGTP-Imp inh: 5.5; MEX-5 binding: -1.2; Runt-CBFb FRET: 4.4; proKLK7 act conf: 61.1*; EDANS interfere: 65.6*

How did Cc1cc(C)c2cc(C#N)c(NCCCNC(=O)CCC(=O)O)nc2c1 do in these assays?
Runt-SMMHC FRET: 41.0; KLK7 zymogen act: 15.3*; RanGTP-Imp inh: inconclusive; MEX-5 binding: -1.5; Runt-CBFb FRET: 3.6; proKLK7 act conf: 20.3*; EDANS interfere: 22.2*

From PubChem
